Source: ChEMBL document CHEMBL1914304 (J Med Chem, 2011)

How the values were obtained:
[1] = Selectivity ratio of EC50 for human HepG2 cells to EC50 for Plasmodium falciparum
[2] = system: HEK293; test: Cytotoxicity against human HEK293 cells after 72 hrs by luminescence assay; type: cell-based; conditions: hek293, 72 h
[3] = system: Raji; test: Cytotoxicity against human Raji cells after 72 hrs by luminescence assay; type: cell-based
[4] = system: HepG2; test: Cytotoxicity against human HepG2 cells after 72 hrs by luminescence assay; type: cell-based; conditions: hepg2, 72 h
[5] = system: BJ; test: Cytotoxicity against human BJ cells after 72 hrs by luminescence assay; type: cell-based
[6] = Solubility of the compound in phosphate buffered saline by UV spectrophotometry; type: physicochemical
[7] = target: T1, Sodium channel protein type 5 subunit alpha (Homo sapiens, UniProt Q14524); test: Inhibition of human cloned Nav1.5 channel expressed in chinese hamster CHO cells assessed as tonic inhibition after 5 mins by patch clamp assay; type: cell-based
T1 sequence (Q14524 whole entry): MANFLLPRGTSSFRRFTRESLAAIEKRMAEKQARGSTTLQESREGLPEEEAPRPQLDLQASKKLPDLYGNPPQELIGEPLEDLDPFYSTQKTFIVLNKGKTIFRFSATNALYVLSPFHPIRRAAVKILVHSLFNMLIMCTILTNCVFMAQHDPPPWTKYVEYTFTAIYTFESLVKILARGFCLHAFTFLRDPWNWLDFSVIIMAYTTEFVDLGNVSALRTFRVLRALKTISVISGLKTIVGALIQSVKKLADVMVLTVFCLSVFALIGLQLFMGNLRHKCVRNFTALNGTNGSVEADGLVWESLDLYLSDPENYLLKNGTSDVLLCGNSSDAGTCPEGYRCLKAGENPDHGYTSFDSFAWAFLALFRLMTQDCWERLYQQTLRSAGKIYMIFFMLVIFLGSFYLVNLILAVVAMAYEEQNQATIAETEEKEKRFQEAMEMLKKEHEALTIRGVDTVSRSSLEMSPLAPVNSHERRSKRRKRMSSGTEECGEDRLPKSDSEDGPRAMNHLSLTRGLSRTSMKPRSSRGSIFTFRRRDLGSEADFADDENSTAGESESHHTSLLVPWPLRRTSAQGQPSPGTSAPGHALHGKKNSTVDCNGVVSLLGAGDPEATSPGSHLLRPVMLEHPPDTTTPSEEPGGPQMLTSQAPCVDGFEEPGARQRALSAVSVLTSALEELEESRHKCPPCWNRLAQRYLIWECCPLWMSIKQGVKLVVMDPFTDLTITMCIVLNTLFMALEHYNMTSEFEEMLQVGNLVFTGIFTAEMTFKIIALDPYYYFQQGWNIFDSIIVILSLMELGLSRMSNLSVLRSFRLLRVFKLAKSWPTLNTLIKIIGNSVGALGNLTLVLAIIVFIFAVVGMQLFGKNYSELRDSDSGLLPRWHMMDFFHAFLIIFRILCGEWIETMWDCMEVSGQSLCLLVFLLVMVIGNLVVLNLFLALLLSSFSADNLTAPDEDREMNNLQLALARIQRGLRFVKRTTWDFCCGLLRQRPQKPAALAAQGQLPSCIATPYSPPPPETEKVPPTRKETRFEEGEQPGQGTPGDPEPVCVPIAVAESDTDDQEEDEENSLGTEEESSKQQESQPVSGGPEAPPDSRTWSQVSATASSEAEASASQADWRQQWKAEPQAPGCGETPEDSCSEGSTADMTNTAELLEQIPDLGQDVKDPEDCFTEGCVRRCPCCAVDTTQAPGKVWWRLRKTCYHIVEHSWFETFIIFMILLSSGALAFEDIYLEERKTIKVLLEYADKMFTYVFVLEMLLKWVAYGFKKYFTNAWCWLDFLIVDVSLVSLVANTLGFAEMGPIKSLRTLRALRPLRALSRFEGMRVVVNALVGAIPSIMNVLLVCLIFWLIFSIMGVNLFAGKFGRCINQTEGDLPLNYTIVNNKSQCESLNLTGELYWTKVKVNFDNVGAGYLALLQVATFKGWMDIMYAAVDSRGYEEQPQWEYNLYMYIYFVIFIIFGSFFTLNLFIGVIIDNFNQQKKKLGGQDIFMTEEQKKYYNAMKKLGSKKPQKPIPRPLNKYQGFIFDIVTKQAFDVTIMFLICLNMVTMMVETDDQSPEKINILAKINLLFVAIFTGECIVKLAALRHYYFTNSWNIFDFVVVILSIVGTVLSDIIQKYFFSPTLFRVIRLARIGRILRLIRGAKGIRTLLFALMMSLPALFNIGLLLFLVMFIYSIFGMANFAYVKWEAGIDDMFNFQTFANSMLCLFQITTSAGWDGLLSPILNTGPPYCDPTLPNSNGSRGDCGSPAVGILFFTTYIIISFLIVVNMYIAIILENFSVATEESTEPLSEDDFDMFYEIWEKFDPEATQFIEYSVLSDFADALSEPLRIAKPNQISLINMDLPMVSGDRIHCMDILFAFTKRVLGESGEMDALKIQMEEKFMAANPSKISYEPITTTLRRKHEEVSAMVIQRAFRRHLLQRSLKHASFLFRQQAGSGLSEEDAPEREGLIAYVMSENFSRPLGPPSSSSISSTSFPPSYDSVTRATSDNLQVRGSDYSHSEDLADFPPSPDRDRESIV

[8] = target: Sulfonylurea receptor 2, Kir6.2 (Homo sapiens, UniProt O60706+Q14654); test: Inhibition of human kir6.2/SUR2A ion channel coexpressed in human HEK293 cells after 5 mins by patch clamp assay; type: cell-based
Sulfonylurea receptor 2, Kir6.2, sequence (Q14654 whole entry): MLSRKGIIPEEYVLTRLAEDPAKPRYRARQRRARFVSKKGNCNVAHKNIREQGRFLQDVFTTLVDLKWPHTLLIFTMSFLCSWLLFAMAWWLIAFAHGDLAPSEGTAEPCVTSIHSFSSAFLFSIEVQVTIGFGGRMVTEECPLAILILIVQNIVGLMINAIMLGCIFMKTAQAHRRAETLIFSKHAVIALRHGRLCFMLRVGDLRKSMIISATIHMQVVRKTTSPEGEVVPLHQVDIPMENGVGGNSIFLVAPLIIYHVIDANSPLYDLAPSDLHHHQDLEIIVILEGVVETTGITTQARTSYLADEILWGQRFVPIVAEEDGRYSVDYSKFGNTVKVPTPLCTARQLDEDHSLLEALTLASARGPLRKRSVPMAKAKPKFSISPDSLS
Sulfonylurea receptor 2, Kir6.2, sequence (O60706 whole entry): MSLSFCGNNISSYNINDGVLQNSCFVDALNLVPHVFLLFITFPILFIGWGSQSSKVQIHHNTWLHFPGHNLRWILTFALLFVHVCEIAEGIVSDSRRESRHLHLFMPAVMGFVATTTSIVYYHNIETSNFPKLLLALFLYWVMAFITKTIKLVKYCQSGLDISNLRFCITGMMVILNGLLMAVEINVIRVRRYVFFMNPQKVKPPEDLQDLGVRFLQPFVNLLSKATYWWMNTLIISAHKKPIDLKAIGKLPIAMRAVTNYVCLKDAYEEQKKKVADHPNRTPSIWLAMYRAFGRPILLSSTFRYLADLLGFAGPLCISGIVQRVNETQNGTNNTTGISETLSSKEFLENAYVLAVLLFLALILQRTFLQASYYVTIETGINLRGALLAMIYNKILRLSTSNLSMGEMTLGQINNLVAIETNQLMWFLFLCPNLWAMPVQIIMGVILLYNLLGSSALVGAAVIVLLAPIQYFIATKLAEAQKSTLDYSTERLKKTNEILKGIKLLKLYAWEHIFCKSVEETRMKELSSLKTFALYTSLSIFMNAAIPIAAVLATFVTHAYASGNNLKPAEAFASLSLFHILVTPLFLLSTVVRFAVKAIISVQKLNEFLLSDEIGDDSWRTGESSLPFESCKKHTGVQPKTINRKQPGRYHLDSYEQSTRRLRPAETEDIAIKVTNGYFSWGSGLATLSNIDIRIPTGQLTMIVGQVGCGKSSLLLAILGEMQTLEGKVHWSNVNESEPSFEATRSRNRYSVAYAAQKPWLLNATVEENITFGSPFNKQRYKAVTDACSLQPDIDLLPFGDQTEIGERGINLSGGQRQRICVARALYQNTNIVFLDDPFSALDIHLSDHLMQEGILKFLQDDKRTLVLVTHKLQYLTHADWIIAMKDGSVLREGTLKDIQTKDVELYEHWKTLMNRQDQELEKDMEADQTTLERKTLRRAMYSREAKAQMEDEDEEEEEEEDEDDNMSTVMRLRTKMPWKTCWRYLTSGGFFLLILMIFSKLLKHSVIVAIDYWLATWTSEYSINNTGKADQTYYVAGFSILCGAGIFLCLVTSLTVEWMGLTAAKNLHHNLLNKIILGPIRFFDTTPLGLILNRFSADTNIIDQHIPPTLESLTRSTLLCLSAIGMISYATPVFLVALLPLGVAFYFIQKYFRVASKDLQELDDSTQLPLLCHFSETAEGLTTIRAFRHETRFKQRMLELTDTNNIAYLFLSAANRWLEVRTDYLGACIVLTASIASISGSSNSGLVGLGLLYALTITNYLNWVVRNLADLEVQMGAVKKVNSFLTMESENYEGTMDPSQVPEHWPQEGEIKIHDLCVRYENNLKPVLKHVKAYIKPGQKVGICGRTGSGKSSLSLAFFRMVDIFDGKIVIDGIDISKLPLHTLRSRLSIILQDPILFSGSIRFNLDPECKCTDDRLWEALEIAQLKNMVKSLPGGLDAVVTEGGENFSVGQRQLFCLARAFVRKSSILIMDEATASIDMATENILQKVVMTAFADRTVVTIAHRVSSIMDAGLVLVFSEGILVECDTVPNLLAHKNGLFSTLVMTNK
Procedure, shortened: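 Human KCNJ11 (Kir6.2) and SUR2A were co-expressed in HEK293 cells to give the ATP-sensitive current IKATP. The assay was run at room temperature by automated parallel patch clamp, with dose-response at 0.2, 0.6, 1.6 and 5 µM. Exposure was 5 min per concentration, with each concentration in two cells (n ≥ 2).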

[9] = target: T1, Sodium channel protein type 5 subunit alpha; test: Inhibition of human cloned Nav1.5 channel expressed in chinese hamster CHO cells assessed as phasic inhibition after 5 mins by patch clamp assay; type: cell-based
[10] = Chemical stability in simulated gastric fluid at pH 2 over 24 hrs; type: physicochemical; conditions: simulated gi fluid, pH 2, 24 h
[11] = Chemical stability in simulated gastric fluid at pH 5 over 24 hrs; type: physicochemical; conditions: simulated gi fluid, pH 5, 24 h
[12] = system: Plasma; test: Metabolic stability in mouse plasma over 24 hrs; type: ADME, cell-free

Compound | selectivity ratio [1] | Activity [2] | Activity [3] | Activity [4] | Activity [5] | solubility [6] [µM] | IC50 [7] [µM] | IC50 [8] [µM] | IC50 [9] [µM] | Stability [10] | Stability [11] | Stability [12]
CC(C)(C)NCC(O)COc1ccccc1C(=O)CCc1ccccc1.Cl (racemic) | > 10 | Non-toxic | Non-toxic | Non-toxic | Non-toxic |  |  |  |  |  |  | 
Cl.O=C(CCc1ccccc1)c1ccccc1OCC1CO1 (racemic) | > 10 | Non-toxic | Non-toxic | Non-toxic | Non-toxic |  |  |  |  |  |  | 
Cl.O=C(CCc1ccccc1)c1cc(F)ccc1OCC1CO1 (racemic) | > 10 | Non-toxic | Non-toxic | Non-toxic | Non-toxic |  |  |  |  |  |  | 
Cl.O=C(CCc1ccc(F)cc1)c1ccccc1OCC1CO1 (racemic) | > 10 | Non-toxic | Non-toxic | Non-toxic | Non-toxic |  |  |  |  |  |  | 
Cl.O=C(CCc1ccc(F)cc1)c1cc(F)ccc1OCC1CO1 (racemic) | > 10 | Non-toxic | Non-toxic | Non-toxic | Non-toxic |  |  |  |  |  |  | 
Cl.O=C(CCc1ccccc1)c1ccccc1OCC(O)CNCc1ccccc1 (racemic) | > 10 | Non-toxic | Non-toxic | Non-toxic | Non-toxic |  |  |  |  |  |  | 
Cl.O=C(CCc1ccccc1)c1ccccc1OCC(O)CN(Cc1ccccc1)c1ccccc1 (racemic) | > 10 | Non-toxic | Non-toxic | Non-toxic | Non-toxic |  |  |  |  |  |  | 
Cc1cccc(N(CC(O)COc2ccccc2C(=O)CCc2ccccc2)c2ccccc2)c1.Cl (racemic) | > 10 | Non-toxic | Non-toxic | Non-toxic | Non-toxic |  |  |  |  |  |  | 
CN(CCc1ccccc1)CC(O)COc1ccccc1C(=O)CCc1ccccc1.Cl (racemic) | > 10 | Non-toxic | Non-toxic | Non-toxic | Non-toxic |  |  |  |  |  |  | 
CCN(CC)CC(O)COc1ccccc1C(=O)CCc1ccccc1.Cl (racemic) | > 10 | Non-toxic | Non-toxic | Non-toxic | Non-toxic |  |  |  |  |  |  | 
CCCN(CCC)CC(O)COc1ccccc1C(=O)CCc1ccccc1.Cl (racemic) | > 10 | Non-toxic | Non-toxic | Non-toxic | Non-toxic |  |  |  |  |  |  | 
CCCCN(CCCC)CC(O)COc1ccccc1C(=O)CCc1ccccc1.Cl (racemic) | > 10 | Non-toxic | Non-toxic | Non-toxic | Non-toxic |  |  |  |  |  |  | 
CC(C)N(CC(O)COc1ccccc1C(=O)CCc1ccccc1)c1ccccc1.Cl (racemic) | > 10 | Non-toxic | Non-toxic | Non-toxic | Non-toxic |  |  |  |  |  |  | 
Cl.O=C(CCc1ccccc1)c1ccccc1OCC(O)CN(C1CCCCC1)C1CCCCC1 (racemic) | > 10 | Non-toxic | Non-toxic | Non-toxic | Non-toxic |  |  |  |  |  |  | 
Cl.O=C(CCc1ccc(F)cc1)c1ccccc1OCC(O)CNCc1ccccc1 (racemic) | > 10 | Non-toxic | Non-toxic | Non-toxic | Non-toxic |  |  |  |  |  |  | 
Cl.O=C(CCc1ccc(F)cc1)c1ccccc1OCC(O)CN(Cc1ccccc1)c1ccccc1 (racemic) | > 10 | Non-toxic | Non-toxic | Non-toxic | Non-toxic |  |  |  |  |  |  | 
COc1cccc(N(CC(O)COc2ccccc2C(=O)CCc2ccc(F)cc2)c2ccccc2)c1.Cl (racemic) | > 10 | Non-toxic | Non-toxic | Non-toxic | Non-toxic |  |  |  |  |  |  | 
CN(CCc1ccccc1)CC(O)COc1ccccc1C(=O)CCc1ccc(F)cc1.Cl (racemic) | > 10 | Non-toxic | Non-toxic | Non-toxic | Non-toxic |  |  |  |  |  |  | 

Compound | selectivity ratio [1] | Activity [2] | Activity [3] | Activity [4] | Activity [5] | solubility [6] [µM] | IC50 [7] [µM] | IC50 [8] [µM] | IC50 [9] [µM] | Stability [10] | Stability [11] | Stability [12]
CCN(CC)CC(O)COc1ccccc1C(=O)CCc1ccc(F)cc1.Cl (racemic) | > 10 | Non-toxic | Non-toxic | Non-toxic | Non-toxic |  |  |  |  |  |  | 
CCCN(CCC)CC(O)COc1ccccc1C(=O)CCc1ccc(F)cc1.Cl (racemic) | > 10 | Non-toxic | Non-toxic | Non-toxic | Non-toxic |  |  |  |  |  |  | 
CCCCN(CCCC)CC(O)COc1ccccc1C(=O)CCc1ccc(F)cc1.Cl (racemic) | > 10 | Non-toxic | Non-toxic | Non-toxic | Non-toxic |  |  |  |  |  |  | 
CC(C)N(CC(O)COc1ccccc1C(=O)CCc1ccc(F)cc1)c1ccccc1.Cl (racemic) | > 10 | Non-toxic | Non-toxic | Non-toxic | Non-toxic |  |  |  |  |  |  | 
Cl.O=C(CCc1ccc(F)cc1)c1ccccc1OCC(O)CN(C1CCCCC1)C1CCCCC1 (racemic) | > 10 | Non-toxic | Non-toxic | Non-toxic | Non-toxic |  |  |  |  |  |  | 
Cl.O=C(CCc1ccccc1)c1cc(F)ccc1OCC(O)CNCc1ccccc1 (racemic) | > 10 | Non-toxic | Non-toxic | Non-toxic | Non-toxic |  |  |  |  |  |  | 
Cl.O=C(CCc1ccccc1)c1cc(F)ccc1OCC(O)CN(Cc1ccccc1)c1ccccc1 (racemic) | > 10 | Non-toxic | Non-toxic | Non-toxic | Non-toxic |  |  |  |  |  |  | 
Cc1cccc(N(CC(O)COc2ccc(F)cc2C(=O)CCc2ccccc2)c2ccccc2)c1.Cl (racemic) | > 10 | Non-toxic | Non-toxic | Non-toxic | Non-toxic |  |  |  |  |  |  | 
COc1cccc(N(CC(O)COc2ccc(F)cc2C(=O)CCc2ccccc2)c2ccccc2)c1.Cl (racemic) | > 10 | Non-toxic | Non-toxic | Non-toxic | Non-toxic |  |  |  |  |  |  | 
CN(CCc1ccccc1)CC(O)COc1ccc(F)cc1C(=O)CCc1ccccc1.Cl (racemic) | > 10 | Non-toxic | Non-toxic | Non-toxic | Non-toxic |  |  |  |  |  |  | 
CCN(CC)CC(O)COc1ccc(F)cc1C(=O)CCc1ccccc1.Cl (racemic) | > 10 | Non-toxic | Non-toxic | Non-toxic | Non-toxic |  |  |  |  |  |  | 
CCCN(CCC)CC(O)COc1ccc(F)cc1C(=O)CCc1ccccc1.Cl (racemic) | > 10 | Non-toxic | Non-toxic | Non-toxic | Non-toxic |  |  |  |  |  |  | 
CCCCN(CCCC)CC(O)COc1ccc(F)cc1C(=O)CCc1ccccc1.Cl (racemic) | > 10 | Non-toxic | Non-toxic | Non-toxic | Non-toxic |  |  |  |  |  |  | 
Cl.O=C(CCc1ccccc1)c1cc(F)ccc1OCC(O)CN(C1CCCCC1)C1CCCCC1 (racemic) | > 10 | Non-toxic | Non-toxic | Non-toxic | Non-toxic |  |  |  |  |  |  | 
Cl.O=C(CCc1ccc(F)cc1)c1cc(F)ccc1OCC(O)CNCc1ccccc1 (racemic) | > 10 | Non-toxic | Non-toxic | Non-toxic | Non-toxic |  |  |  |  |  |  | 
Cl.O=C(CCc1ccc(F)cc1)c1cc(F)ccc1OCC(O)CN(Cc1ccccc1)c1ccccc1 (racemic) | > 10 | Non-toxic | Non-toxic | Non-toxic | Non-toxic |  |  |  |  |  |  | 
Cc1cccc(N(CC(O)COc2ccc(F)cc2C(=O)CCc2ccc(F)cc2)c2ccccc2)c1.Cl (racemic) | > 10 | Non-toxic | Non-toxic | Non-toxic | Non-toxic |  |  |  |  |  |  | 
Cl.O=C(CCc1ccccc1)c1cc(F)ccc1OCC(O)CN1CCN(C(c2ccccc2)c2ccccc2)CC1 (racemic) |  | Non-toxic | Non-toxic | Non-toxic | Non-toxic | 0.11 | > 5 | > 5 | > 5 | Stable | Stable | Stable
